Results reported in ChEMBL document CHEMBL1782040, “Exceptionally fast uptake and metabolism of cyanidin 3-glucoside by rat kidneys and liver” (J Nat Prod, 2011).

Legend:
[1] = Drug uptake in Wistar rat plasma at 0.67 umol, iv after 0.25 mins by mass spectrometry analysis; type: ADME, organism-based
Procedure, shortened: (§1)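 Fasted, anaesthetized rats received the anthocyanin in saline as a 0.67 μmol iliac-vein bolus (76 μM in plasma). They were sacrificed at 15 s, 1, 5 or 15 min, and plasma, kidneys, liver, urine and bile were collected. Anthocyanins were methanol-extracted, SPE-cleaned and quantified by MS (tandem MS for trace metabolites), then corrected for recovery measured on spiked blood, homogenates and urine. Amounts assume 8.8 mL plasma, 2.4 g kidney and 7.0 g liver, with urine and bile volumes measured.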

[2] = Drug uptake in Wistar rat plasma at 0.67 umol, iv after 1 min by mass spectrometry analysis; type: ADME, organism-based; procedure, shortened: as §1
[3] = Drug uptake in Wistar rat plasma at 0.67 umol, iv after 5 mins by mass spectrometry analysis; type: ADME, organism-based; procedure, shortened: as §1
[4] = Drug uptake in Wistar rat plasma at 0.67 umol, iv after 15 mins by mass spectrometry analysis; type: ADME, organism-based; procedure, shortened: as §1
Kidney [5] = experiment: Drug uptake in Wistar rat kidney assessed by assuming kidney mass was 2.4 gram at 0.67 umol, iv after 0.25 mins by mass spectrometry analysis; type: ADME, organism-based; conditions: in vivo, 15 s
Procedure, shortened: (§2)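 Cyanidin 3-glucoside in saline was given as one iliac-vein injection (0.67 μmol) to fasting, anaesthetized rats, which were killed at 15 s, 1, 5 or 15 min. Kidneys were homogenized, extracted in methanol, cleaned up by SPE and analysed by LC-MS/MS.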

[6] = Drug uptake in Wistar rat kidney at 0.67 umol, iv after 0.25 mins by mass spectrometry analysis; type: ADME, organism-based; conditions: read-out: Drug uptake; procedure, shortened: as §2
Kidney [7] = experiment: Drug uptake in Wistar rat kidney assessed by assuming kidney mass was 2.4 gram at 0.67 umol, iv after 1 min by mass spectrometry analysis; type: ADME, organism-based; conditions: in vivo; procedure, shortened: as §2
[8] = Drug uptake in Wistar rat kidney at 0.67 umol, iv after 1 min by mass spectrometry analysis; type: ADME, organism-based; conditions: read-out: Drug uptake; procedure, shortened: as §2
Kidney [9] = experiment: Drug uptake in Wistar rat kidney assessed by assuming kidney mass was 2.4 gram at 0.67 umol, iv after 5 mins by mass spectrometry analysis; type: ADME, organism-based; conditions: in vivo; procedure, shortened: as §2
[10] = Drug uptake in Wistar rat kidney at 0.67 umol, iv after 5 mins by mass spectrometry analysis; type: ADME, organism-based; conditions: read-out: Drug uptake; procedure, shortened: as §2
Kidney [11] = experiment: Drug uptake in Wistar rat kidney assessed by assuming kidney mass was 2.4 gram at 0.67 umol, iv after 15 mins by mass spectrometry analysis; type: ADME, organism-based; conditions: in vivo, 0.25 h; procedure, shortened: as §2
[12] = Drug uptake in Wistar rat kidney at 0.67 umol, iv after 15 mins by mass spectrometry analysis; type: ADME, organism-based; conditions: read-out: Drug uptake; procedure, shortened: as §2
Liver [13] = experiment: Drug uptake in Wistar rat liver assessed by assuming liver mass was 7 grams at 0.67 umol, iv after 0.25 mins by mass spectrometry analysis; type: ADME, organism-based; conditions: in vivo, 15 s
Procedure, shortened: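 Fasting, anaesthetized rats received cyanidin 3-glucoside in saline into the iliac vein (0.67 μmol) and were killed at 15 s, 1, 5 or 15 min. Liver homogenates were methanol-extracted, cleaned up by SPE and quantified by LC-MS/MS.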

[14] = Drug uptake in Wistar rat liver at 0.67 umol, iv after 0.25 mins by mass spectrometry analysis; type: ADME, organism-based; conditions: read-out: Drug uptake; procedure, shortened: as §1
Liver [15] = experiment: Drug uptake in Wistar rat liver assessed by assuming liver mass was 7 grams at 0.67 umol, iv after 1 min by mass spectrometry analysis; type: ADME, organism-based; conditions: in vivo; procedure, shortened: as §1
[16] = Drug uptake in Wistar rat liver at 0.67 umol, iv after 1 min by mass spectrometry analysis; type: ADME, organism-based; conditions: read-out: Drug uptake; procedure, shortened: as §1
Liver [17] = experiment: Drug uptake in Wistar rat liver assessed by assuming liver mass was 7 grams at 0.67 umol, iv after 5 mins by mass spectrometry analysis; type: ADME, organism-based; conditions: in vivo; procedure, shortened: as §1
[18] = Drug uptake in Wistar rat liver at 0.67 umol, iv after 5 mins by mass spectrometry analysis; type: ADME, organism-based; conditions: read-out: Drug uptake; procedure, shortened: as §1
Liver [19] = experiment: Drug uptake in Wistar rat liver assessed by assuming liver mass was 7 grams at 0.67 umol, iv after 15 mins by mass spectrometry analysis; type: ADME, organism-based; conditions: in vivo, 0.25 h; procedure, shortened: as §1
[20] = Drug uptake in Wistar rat liver at 0.67 umol, iv after 15 mins by mass spectrometry analysis; type: ADME, organism-based; conditions: read-out: Drug uptake; procedure, shortened: as §1
[21] = Elimination rate constant in Wistar rat plasma at 0.67 umol, iv; type: ADME, cell-free
Procedure, shortened: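 Rats received a 0.67 μmol iliac-vein bolus in saline under anaesthesia. Plasma amounts (nmol) at 15 s, 1, 5 and 15 min were obtained by recovery-corrected MS and fitted to y = y0 + a·e^(−kt). k is the first-order elimination constant, y0 the steady-state amount, and a the extrapolated t0 amount minus y0.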

[22] = Drug uptake in Wistar rat urine assessed by assuming plasma volume was 8.8 mL at 0.67 umol, iv after 15 mins by mass spectrometry analysis; type: ADME, organism-based; conditions: in vivo, 0.25 h; procedure, shortened: as §1
[23] = Drug uptake in Wistar rat urine at 0.67 umol, iv after 15 mins by mass spectrometry analysis; type: ADME, organism-based; conditions: read-out: Drug uptake; procedure, shortened: as §1
[24] = Drug uptake in Wistar rat bile assessed by assuming plasma volume was 8.8 mL at 0.67 umol, iv after 15 mins by mass spectrometry analysis; type: ADME, organism-based; conditions: in vivo, 0.25 h
[25] = Drug uptake in Wistar rat bile at 0.67 umol, iv after 15 mins by mass spectrometry analysis; type: ADME, organism-based; conditions: read-out: Drug uptake
Procedure, shortened: (§3)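 Cyanidin 3-glucoside in saline was injected into the iliac vein of fasting, anaesthetized rats (0.67 μmol; 76 μM in plasma). Urine and bile were collected to 15 min, and their volumes were measured. Anthocyanin levels were measured by LC-MS and corrected for recovery from spiked standards. Amounts are given per collected volume (n = 9 urine, n = 4 bile).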

[26] = Drug excretion in Wistar rat urine at 0.67 umol, iv after 15 mins by mass spectrometry analysis; type: ADME, organism-based; conditions: read-out: Activity; procedure, shortened: as §3
[27] = Drug excretion in Wistar rat bile at 0.67 umol, iv after 15 mins by mass spectrometry analysis; type: ADME, organism-based; conditions: read-out: Activity; procedure, shortened: as §3
Nucleic Acid [28] = experiment: Ratio of drug uptake in urine to kidney in Wistar rat at 0.67 umol, iv after 15 mins by mass spectrometry analysis; type: ADME, organism-based; conditions: in vivo, 0.25 h
Procedure, shortened: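 Fasting anaesthetized rats got 0.67 μmol anthocyanin in saline into the iliac vein (about 76 μM in plasma) and were killed at 15 min. Urine (volume measured) and kidneys (2.4 g assumed) were extracted in methanol and cleaned by SPE. Analytes were quantified by LC-tandem MS, corrected for recovery from spiked matrices, n = 9 rats.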

Nucleic Acid [29] = experiment: Ratio of drug uptake in bile to liver in Wistar rat at 0.67 umol, iv after 15 mins by mass spectrometry analysis; type: ADME, organism-based; conditions: in vivo, 0.25 h
Plasma [30] = experiment: Metabolic stability in Wistar rat assessed as parent compound level in plasma at 0.67 umol, iv after 0.25 mins by mass spectrometry analysis; type: ADME, organism-based; conditions: in vivo, 15 s; procedure, shortened: as §1
Plasma [31] = experiment: Metabolic stability in Wistar rat assessed as parent compound level in plasma at 0.67 umol, iv after 1 min by mass spectrometry analysis; type: ADME, organism-based; conditions: in vivo; procedure, shortened: as §1
Plasma [32] = experiment: Metabolic stability in Wistar rat assessed as parent compound level in plasma at 0.67 umol, iv after 5 mins by mass spectrometry analysis; type: ADME, organism-based; conditions: in vivo; procedure, shortened: as §1
Plasma [33] = experiment: Metabolic stability in Wistar rat assessed as parent compound level in plasma at 0.67 umol, iv after 15 mins by mass spectrometry analysis; type: ADME, organism-based; conditions: in vivo, 0.25 h; procedure, shortened: as §1
Kidney [34] = experiment: Metabolic stability in Wistar rat assessed as parent compound level in kidney at 0.67 umol, iv after 0.25 mins by mass spectrometry analysis; type: ADME, organism-based; conditions: in vivo, 15 s; procedure, shortened: as §1
Kidney [35] = experiment: Metabolic stability in Wistar rat assessed as parent compound level in kidney at 0.67 umol, iv after 1 min by mass spectrometry analysis; type: ADME, organism-based; conditions: in vivo; procedure, shortened: as §1
Kidney [36] = experiment: Metabolic stability in Wistar rat assessed as parent compound level in kidney at 0.67 umol, iv after 5 mins by mass spectrometry analysis; type: ADME, organism-based; conditions: in vivo; procedure, shortened: as §1
Kidney [37] = experiment: Metabolic stability in Wistar rat assessed as parent compound level in kidney at 0.67 umol, iv after 15 mins by mass spectrometry analysis; type: ADME, organism-based; conditions: in vivo, 0.25 h; procedure, shortened: as §1
Liver [38] = experiment: Metabolic stability in Wistar rat assessed as parent compound level in liver at 0.67 umol, iv after 0.25 mins by mass spectrometry analysis; type: ADME, organism-based; conditions: in vivo, 15 s; procedure, shortened: as §1
Liver [39] = experiment: Metabolic stability in Wistar rat assessed as parent compound level in liver at 0.67 umol, iv after 1 min by mass spectrometry analysis; type: ADME, organism-based; conditions: in vivo; procedure, shortened: as §1
Liver [40] = experiment: Metabolic stability in Wistar rat assessed as parent compound level in liver at 0.67 umol, iv after 5 mins by mass spectrometry analysis; type: ADME, organism-based; conditions: in vivo; procedure, shortened: as §1
Liver [41] = experiment: Metabolic stability in Wistar rat assessed as parent compound level in liver at 0.67 umol, iv after 15 mins by mass spectrometry analysis; type: ADME, organism-based; conditions: in vivo, 0.25 h; procedure, shortened: as §1
[42] = Metabolic stability in Wistar rat assessed as parent compound level in urine at 0.67 umol, iv after 15 mins by mass spectrometry analysis; type: ADME, organism-based; conditions: in vivo, 0.25 h; procedure, shortened: as §1
[43] = Metabolic stability in Wistar rat assessed as parent compound level in bile at 0.67 umol, iv after 15 mins by mass spectrometry analysis; type: ADME, organism-based; conditions: in vivo, 0.25 h; procedure, shortened: as §1
Nucleic Acid [44] = experiment: Ratio of drug uptake in kidney to liver in Wistar rat assessed as level at 0.67 umol, iv by mass spectrometry analysis; conditions: in vivo
Nucleic Acid [45] = experiment: Ratio of drug uptake in kidney to liver in Wistar rat assessed as cyanidin 3-glucoside level at 0.67 umol, iv after 15 mins by mass spectrometry analysis; conditions: in vivo, 0.25 h

Work on `OC[C@H]1O[C@@H](Oc2cc3c(O)cc(O)cc3[o+]c2-c2ccc(O)c(O)c2)[C@H](O)[C@@H](O)[C@@H]1O` [KUROMANIN] yielded a concentration at 15 s [1] of 18.2 µM, a concentration at 1 min [2] of 5.7 µM and a concentration at 5 min [3] of 1.6 µM. The concentration at 0.25 h [4] was 1.6 µM, the Drug uptake (Kidney [5]) was 27.1 nmol and the concentration at 15 s [6] was 11.3 µM. It also gave a Drug uptake (Kidney [7]) of 29.8 nmol, a concentration at 1 min [8] of 12.4 µM and a Drug uptake (Kidney [9]) of 10.7 nmol. It also gave a concentration at 5 min [10] of 4.5 µM, a Drug uptake (Kidney [11]) of 10.6 nmol and a concentration at 0.25 h [12] of 4.4 µM. For the same molecule, the Drug uptake (Liver [13]) was 2.5 nmol, the concentration at 15 s [14] was 0.4 µM and the Drug uptake (Liver [15]) was 2.5 nmol. For the same molecule, the concentration at 1 min [16] was 0.4 µM, the Drug uptake (Liver [17]) was 0.1 nmol and the concentration at 5 min [18] was 0.02 µM. For the same molecule, the Drug uptake (Liver [19]) was 0.4 nmol, the concentration at 0.25 h [20] was 0.1 µM and the k el [21] was 0.0317 s⁻¹. For the same molecule, the Drug uptake [22] was 41.3 nmol, the concentration at 0.25 h [23] was 317 µM and the Drug uptake [24] was 0.4 nmol. For the same molecule, the concentration at 0.25 h [25] was 2.3 µM, the dose excreted at 0.25 h [26] was 6.2% and the dose excreted at 0.25 h [27] was < 0.1%. For the same molecule, the Ratio (Nucleic Acid [28]) was 71.9, the Ratio (Nucleic Acid [29]) was 34.2 and the Stability (Plasma [30]) was 171.2 nmol. It also gave a Stability (Plasma [31]) of 55.8 nmol, a Stability (Plasma [32]) of 17.2 nmol and a Stability (Plasma [33]) of 19.7 nmol. It also gave a Stability (Kidney [34]) of 73.1 nmol, a Stability (Kidney [35]) of 130.8 nmol and a Stability (Kidney [36]) of 52 nmol. For the same molecule, the Stability (Kidney [37]) was 62.7 nmol, the Stability (Liver [38]) was 43.6 nmol and the Stability (Liver [39]) was 84.4 nmol. It also gave a Stability (Liver [40]) of 34.6 nmol, a Stability (Liver [41]) of 32.3 nmol and a Stability [42] of 141 nmol. The Stability [43] was 58.9 nmol, the Ratio (Nucleic Acid [44]) was 12 and the Ratio (Nucleic Acid [45]) was 37.
